In brackets after ≈: the same amount, converted by molar mass.
Columns and labels:
[1] = tested on: Mycobacterium tuberculosis; assay: Antitubercular activity against dormant Mycobacterium tuberculosis H37Ra ATCC 25177 after 12 days by XTT reduction menadione assay; format: functional; conditions: H37Ra ATCC 25177, 288 h
Method in brief: (§1)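 H37Ra was tested by microdilution in 96-well plates, at 30–0.001 μg/mL in one-third dilutions. Each plate carried a rifampicin and isoniazid dilution series as positive controls. Growth was scored by XTT reduction menadione assay (XRMA) and cross-checked by a final absorbance reading at 600 nm.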

[2] = (§2) Cytotoxicity against human PANC1 cells assessed as growth inhibition after 90 hrs by MTT assay; format: cell-based, PANC-1; conditions: PANC-1 cells
[3] = tested on: PANC-1; assay: as §2; format: cell-based; conditions: panc-1, 90 h
[4] = (§3) Cytotoxicity against human THP1 cells assessed as growth inhibition after 72 hrs by MTT assay; format: cell-based, THP-1; conditions: THP-1 cells
[5] = tested on: THP-1; assay: as §3; format: cell-based; conditions: thp-1, 72 h
[6] = tested on: Mycobacterium tuberculosis; assay: Antitubercular activity against dormant Mycobacterium tuberculosis H37Ra ATCC 25177 at 3 to 30 ug/ml after 12 days by XTT reduction menadione assay; format: functional; parameters: scale not given: the % may be the effect or the level left
[7] = tested on: Mycobacterium tuberculosis; assay: Antitubercular activity against active Mycobacterium tuberculosis H37Ra ATCC 25177 infected in human THP1 cells after 8 days by nitrate reductase assay; format: functional; conditions: H37Ra ATCC 25177, 192 h
[8] = tested on: Mycobacterium tuberculosis; assay: Antitubercular activity against dormant Mycobacterium tuberculosis H37Ra ATCC 25177 infected in human THP1 cells after 12 days by nitrate reductase assay; format: functional; conditions: H37Ra ATCC 25177, 288 h
[9] = tested on: Mycobacterium tuberculosis; assay: Antitubercular activity against active Mycobacterium tuberculosis H37Ra ATCC 25177 after 8 days by XTT reduction menadione assay; format: functional; conditions: H37Ra ATCC 25177, 192 h; method in brief: as §1
[10] = (§4) Cytotoxicity against human HeLa cells assessed as growth inhibition after 72 hrs by MTT assay; format: cell-based; conditions: HeLa cells
[11] = tested on: HeLa; assay: as §4; format: cell-based; conditions: hela, 72 h
[12] = Selectivity index, ratio of GI50 for human THP1 cells to MIC90 for dormant Mycobacterium bovis BCG ATCC 35734; format: toxicity; conditions: THP-1 cells, read-out: Selectivity Index
[13] = Selectivity index, ratio of GI50 for human PANC1 cells to MIC90 for dormant Mycobacterium bovis BCG ATCC 35734; format: toxicity; conditions: PANC-1 cells, read-out: Selectivity Index
[14] = Selectivity index, ratio of GI50 for human HeLa cells to MIC90 for dormant Mycobacterium bovis BCG ATCC 35734; format: toxicity; conditions: read-out: Selectivity Index
[15] = Selectivity index, ratio of GI50 for human THP1 cells to MIC90 for active Mycobacterium bovis BCG ATCC 35734; format: toxicity; conditions: THP-1 cells, read-out: Selectivity Index
[16] = Selectivity index, ratio of GI50 for human HeLa cells to MIC90 for active Mycobacterium bovis BCG ATCC 35734; format: toxicity; conditions: read-out: Selectivity Index
[17] = Selectivity index, ratio of GI50 for human PANC1 cells to MIC90 for active Mycobacterium bovis BCG ATCC 35734; format: toxicity; conditions: PANC-1 cells, read-out: Selectivity Index
[18] = Selectivity index, ratio of GI50 for human THP1 cells to MIC90 for dormant Mycobacterium tuberculosis H37Ra ATCC 25177; format: toxicity; conditions: THP-1 cells, read-out: Selectivity Index
[19] = Selectivity index, ratio of GI50 for human THP1 cells to MIC90 for active Mycobacterium tuberculosis H37Ra ATCC 25177; format: toxicity; conditions: THP-1 cells, read-out: Selectivity Index
[20] = Antioxidant activity assessed as DPPH radical scavenging activity after 30 mins by spectrophotometric method; format: functional

SMILES	MIC90 [1] [µg/mL]	GI50 at 90 h [2] [µg/mL]	GI90 [3] [µg/mL]	GI50 at 72 h [4] [µg/mL]	GI90 [5] [µg/mL]	Activity [6] [%]	MIC90 [7] [µg/mL]	MIC90 [8] [µg/mL]	MIC90 [9] [µg/mL]	GI50 at 72 h [10] [µg/mL]	GI90 [11] [µg/mL]	selectivity ratio [12]	selectivity ratio [13]	selectivity ratio [14]	selectivity ratio [15]	selectivity ratio [16]	selectivity ratio [17]	selectivity ratio [18]	selectivity ratio [19]	EC50 [20] [µg/mL]
O=C(CC(=O)c1cc(Cl)ccc1O)c1cc2ccccc2s1	2.79 (≈ 8.43 µM)	8.44 (≈ 25.5 µM)	26.03 (≈ 78.7 µM)	7.48 (≈ 22.6 µM)	> 30	>92	2.83 (≈ 8.56 µM)	0.91 (≈ 2.75 µM)	3.29 (≈ 9.95 µM)	4.42 (≈ 13.4 µM)	8.24 (≈ 24.9 µM)									
Cc1ccc2oc(-c3cc4ccccc4s3)cc(=O)c2c1	30 (≈ 103 µM)	12.9 (≈ 44 µM)	29.75 (≈ 102 µM)	> 100	> 100		8.39 (≈ 28.7 µM)	2.76 (≈ 9.44 µM)	28.9 (≈ 98.7 µM)	15.6 (≈ 53.2 µM)	27.8 (≈ 95.1 µM)	> 22	> 20	> 20	> 22	> 20	> 20			
O=C(CC(=O)c1cc(Br)ccc1O)c1cc2ccccc2s1	2.63 (≈ 7.01 µM)	18.3 (≈ 48.8 µM)	> 30	> 100	> 100	>92	4.94 (≈ 13.2 µM)	3.91 (≈ 10.4 µM)	2.87 (≈ 7.65 µM)	6.75 (≈ 18 µM)	20.28 (≈ 54 µM)		> 10				> 10			
Cc1ccc(O)c(C(=O)CC(=O)c2cc3ccccc3s2)c1		15.8 (≈ 51 µM)	> 30	> 100	> 100					7.12 (≈ 22.9 µM)	> 30		> 10							
Cc1cc(O)c(C(=O)CC(=O)c2cc3ccccc3s2)cc1Cl		20.4 (≈ 59 µM)	> 30	> 100	> 100					> 100	> 100	> 22			> 22					
Cc1cc2oc(-c3cc4ccccc4s3)cc(=O)c2cc1Cl	24.3 (≈ 74.5 µM)	> 100	> 100	> 100	> 100		7.67 (≈ 23.5 µM)	2.18 (≈ 6.67 µM)	25.4 (≈ 77.6 µM)	21.2 (≈ 64.9 µM)	> 30	> 30		> 35	> 30	> 35		> 30	> 30	
O=C(CC(=O)c1cc(Cl)cc(Cl)c1O)c1cc2ccccc2s1		26.2 (≈ 71.8 µM)	> 30	> 100	> 100					> 100	> 100		> 10							
O=C(CC(=O)c1ccccc1O)c1cc2ccccc2s1	2.05 (≈ 6.92 µM)	7.77 (≈ 26.2 µM)	> 30	> 100	> 100	>92	2.96 (≈ 9.99 µM)	1.82 (≈ 6.14 µM)	25.2 (≈ 84.9 µM)	7.86 (≈ 26.5 µM)	> 30									
Cc1ccc(C(=O)CC(=O)c2cc3ccccc3s2)c(O)c1	4.41 (≈ 14.2 µM)	9.24 (≈ 29.8 µM)	> 30	> 100	> 100	>92	25.8 (≈ 83.3 µM)	2.61 (≈ 8.41 µM)	5.45 (≈ 17.6 µM)	23.1 (≈ 74.5 µM)	> 30			> 13		> 13				20 (≈ 64.4 µM)
NNC(=O)c1ccncc1 [ISONIAZID]	0.075 (≈ 0.547 µM)						0.05 (≈ 0.365 µM)	0.075 (≈ 0.547 µM)	0.074 (≈ 0.54 µM)											
CC(=O)O[C@H]1C(=O)[C@@]2(C)[C@H]([C@H](OC(=O)c3ccccc3)[C@]3(O)C[C@H](OC(=O)[C@H](O)[C@@H](NC(=O)c4ccccc4)c4ccccc4)C(C)=C1C3(C)C)[C@]1(OC(C)=O)CO[C@@H]1C[C@@H]2O [PACLITAXEL]		0.127 (≈ 0.149 µM)	5.715 (≈ 6.69 µM)	0.133 (≈ 0.156 µM)	5.81 (≈ 6.8 µM)					0.004 (≈ 0.00468 µM)	0.075 (≈ 0.0878 µM)									
CO[C@H]1/C=C/O[C@@]2(C)Oc3c(C)c(O)c4c(O)c(c(/C=N/N5CCN(C)CC5)c(O)c4c3C2=O)NC(=O)/C(C)=C\C=C\[C@H](C)[C@H](O)[C@@H](C)[C@@H](O)[C@@H](C)[C@H](OC(C)=O)[C@@H]1C [RIFAMPIN]	0.043 (≈ 0.0523 µM)						0.5 (≈ 0.608 µM)	0.8 (≈ 0.972 µM)	0.048 (≈ 0.0583 µM)											

Source: ChEMBL document CHEMBL4431374, “Synthesis and Antitubercular Activity of New Benzo[b]thiophenes” (ACS Med Chem Lett, 2016)
